High-throughput results from PubChem.
TAAR1 antag = human TAAR1 antagonists, primary screen, Fluo-8 calcium fluorescence, CHO RD-HGA16 cells; Trace amine-associated receptor 1 (Homo sapiens), Q96RJ0; antagonist; inhibition, % at 3 µM; hit rate 1.5% among 360,000;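 active = inhibition above a per-plate cutoff, the mean inhibition of test compounds on that plate plus 3 SD, cut at about 49% in these data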;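 note: 0% = DMSO plus EC80 beta-PEA response and 100% = DMSO alone without agonist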
Target sequence (Q96RJ0 whole entry, looked up): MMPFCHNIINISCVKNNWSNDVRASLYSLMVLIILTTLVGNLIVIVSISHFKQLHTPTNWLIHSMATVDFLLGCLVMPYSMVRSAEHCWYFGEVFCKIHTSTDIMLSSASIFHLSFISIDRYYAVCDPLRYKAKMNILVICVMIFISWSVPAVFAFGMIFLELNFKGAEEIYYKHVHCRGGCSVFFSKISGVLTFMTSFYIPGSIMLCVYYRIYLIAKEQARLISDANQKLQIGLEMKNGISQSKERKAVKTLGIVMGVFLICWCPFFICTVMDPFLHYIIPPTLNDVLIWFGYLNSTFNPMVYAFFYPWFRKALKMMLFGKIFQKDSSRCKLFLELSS
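System: RD-HGA16 CHO cells with stable hTAAR1 and Gα16 | Probe or stimulus: EC80 β-phenethylamine stimulus | Dosing: 3 µM, single point | Times: Dye loading 75 min at 37 °C, then 30 min room temperature | Measured by: Fluo-8 calcium-sensitive fluorescence | Read-out basis: % inhibition of agonist calcium response | Replicates: n of 1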
TAAR1 ag = human TAAR1 agonists, primary screen, Fluo-8 calcium fluorescence, CHO RD-HGA16 cells. Trace amine-associated receptor 1 (Homo sapiens), Q96RJ0. vehicle wells 0%, saturating PEA agonist 100%. activation, % at 3 µM. hit rate 0.99% among 360,000. AID 624467, 2012;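 active = activation above the mean activation of all test compounds in the run plus 3 SD, cut at about 38% in these data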
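Benchmarks: low control DMSO, high control PEA (EC100); System: CHO RD-HGA16 cells carrying human TAAR1 plus Gα16; Detection: Fluo-8 fluorescence, 5 s baseline then 140 s kinetic read; Schedule: 17-24 h plating, Fluo-8 75 min 37 °C, 30 min RT; Read-out basis: % activation from peak over basal fluorescence ratio, DMSO-to-PEA scaled.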
CHO parental Ca = ATP-evoked calcium signal inhibitors, parental CHO, primary screen, counter-screen for OX1R antagonist project, cell-based, fluorescence, Fluo-8 calcium dye | parental CHO-K1, ATP-induced calcium, Fluo-8 fluorescence | inhibition, % at 5.6 µM | hit rate 0.63% among 330,000 | AID 463079, 2010;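 active = inhibition above that plate's mean sample inhibition plus 3 SD, cut at about 26% in these data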;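 note: 0% = ATP-challenged DMSO wells and 100% = DMSO wells without ATP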
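Test system: parental CHO cells; detection: calcium-sensitive Fluo-8 fluorescence; evaluation: percent inhibition of calcium signal; also added: ATP as calcium-mobilizing challenge; repeats: one well per compound; control set: ATP-challenged DMSO wells low, unchallenged DMSO wells high; compound: single nominal dose of 5.6 µM per compound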
OX1R antag-1 = antagonists of human orexin 1 receptor (OX1R). inhibition, % at 6.6 µM. OX1R-expressing cells, FRET antagonist read-out. AID 485270, 2010. Orexin/Hypocretin receptor type 1 (Homo sapiens), O43613. hit rate 1.8% among 330,000; in the data active = inhibition mostly above about 38%, no sharp cut-off; inactive = mostly below about 40%;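 note: 0% = agonist challenge alone and 100% = reference antagonist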
Target sequence (O43613 whole entry, looked up): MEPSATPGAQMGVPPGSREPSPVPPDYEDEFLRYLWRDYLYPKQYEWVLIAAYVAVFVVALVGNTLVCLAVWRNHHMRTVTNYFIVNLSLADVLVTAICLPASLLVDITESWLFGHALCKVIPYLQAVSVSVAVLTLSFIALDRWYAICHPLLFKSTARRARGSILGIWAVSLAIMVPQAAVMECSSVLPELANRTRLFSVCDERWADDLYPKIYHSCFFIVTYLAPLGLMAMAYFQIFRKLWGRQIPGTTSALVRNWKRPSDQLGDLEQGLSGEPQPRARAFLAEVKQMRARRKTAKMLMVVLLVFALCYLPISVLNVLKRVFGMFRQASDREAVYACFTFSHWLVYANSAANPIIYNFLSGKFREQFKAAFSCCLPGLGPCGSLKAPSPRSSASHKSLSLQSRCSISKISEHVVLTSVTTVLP
OX1R antag-2 = OX1R (HCRTR1) antagonists, primary screen, fluorescence, CHO/OX1R cells, Fluo-8 calcium, orexin A. inhibition, % at 5 µM. hit rate 0.43% among 330,000. AID 434989, 2010. Fluo-8 calcium fluorescence;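 active = inhibition above its plate's threshold, mean inhibition of all tested compounds on the plate plus 3 SD, cut at about 37% in these data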;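 note: 0% = orexin A challenge wells and 100% = SB-334867-A antagonist wells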
nonsel antag count = nonselective antagonists in TAAR1 counter-screen cells, counter-screen for hTAAR1 antagonist project, cell-based, fluorescence, calcium | shares compounds with TAAR1 antag | counterscreen cell line, antagonist mode | inhibition, % at 3 µM | hit rate 77% among 2,400; in the data active = inhibition above about 22%;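 note: CHO-Ga16 host cells stimulated with ATP at an EC80 level; 0% = agonist EC80 plus vehicle and 100% = vehicle without agonist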
TAAR1 antag conf = human TAAR1 antagonists, retest of hits, confirmation, cell-based, fluorescence. shares compounds with TAAR1 antag. TAAR1-expressing cells, fluorescence antagonist read-out. inhibition, % at 3 µM. hit rate 40% among 2,400. AID 651785, 2012; in the data active = inhibition above about 49%;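 note: CHO-Ga16 host cells challenged with agonist PEA near its EC80; 0% = agonist at EC80 plus vehicle and 100% = vehicle with no agonist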
Ga16 ag counter = calcium activation in Ga16-expressing cells, counter-screen for TAAR1 antagonist project, cell-based, fluorescence | shares compounds with TAAR1 antag | agonist counterscreen | activation, % at 3 µM | hit rate 18% among 2,400 | AID 651953, 2012; in the data active = activation above about 12%;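 note: 0% = vehicle wells and 100% = saturating stimulus response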
TAAR1 ag counter = TAAR1 activation by candidate antagonists – cell-based, fluorescence, counter-screen for TAAR1 antagonist project. shares compounds with TAAR1 antag. hTAAR1 cell line, agonist mode. activation, % at 3 µM. hit rate 2% among 2,400. AID 651955, 2012; in the data active = activation above about 37%;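 note: CHO cells stably expressing TAAR1 with calcium dye readout; 0% = DMSO vehicle and 100% = full agonist response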
* = called active by the depositor; nt = no result shown. Rows were chosen to be rich in hits. Some 4% of all compounds tested hit in one or more screens of this group.

SMILES | TAAR1 antag | TAAR1 ag | CHO parental Ca | OX1R antag-1 | OX1R antag-2 | nonsel antag count | TAAR1 antag conf | Ga16 ag counter | TAAR1 ag counter
COc1cc(/C=C/c2nc3ccccc3c(=O)[nH]2)cc(OC)c1OC | -5 | 7 | -15 | 7 | -16 | nt | nt | nt | nt
NC(=O)COC(=O)CCSc1ccc(Cl)cc1 | 9 | 5 | -2 | 1 | -4 | nt | nt | nt | nt
CCc1cc2c(nc1CC)CCCN2S(=O)(=O)c1ccccc1C | -34 | 3 | nt | nt | nt | nt | nt | nt | nt
O=C1COc2ccc(C(=O)COC(=O)CCSc3ccc(Cl)cc3)cc2N1 | 56* | 14 | 1 | 7 | -11 | 37* | 33 | 10 | 4
CCN(CC)S(=O)(=O)c1cc(NC(=O)c2ccc3c(c2)NC(=O)C(C)S3)ccc1C (stereo not given) | 73* | 16 | 3 | -5 | 22 | 41* | 52* | 13* | 10
NC(=O)c1nsc(C(=O)N(Cc2ccco2)C(C(=O)NCc2ccc(F)cc2)c2ccc(O)cc2)c1N (stereo not given) | 78* | 14 | -5 | 30 | -19 | 37* | 56* | 10 | 12
Cc1cc(C)nc(NC(=O)c2ccc(C)c([N+](=O)[O-])c2)n1 | 7 | 12 | -9 | 65 | -4 | nt | nt | nt | nt
CCc1nc(SCC(=O)NCCc2ccccc2)n[nH]1 | 75* | 33 | -10 | 8 | -4 | -2 | 70* | 0 | 49*
C/C(=N\NC(=O)C1(C)CC1(Br)Br)c1cccc(NC(=O)c2ccc(C)o2)c1 (stereo not given) | 85* | 13 | -26 | 35 | -23 | 26* | 73* | 11 | 39*
C/C(CC(C)C)=N\Nc1ccc(S(N)(=O)=O)cc1[N+](=O)[O-] | 8 | 1 | 17 | 24 | -7 | nt | nt | nt | nt
COc1ccc(-c2nc(SCC(=O)Nc3nccs3)c(-c3ccc(Cl)cc3)[nH]2)cc1 | 68* | 7 | 17 | 30 | 4 | 45* | 59* | 8 | 3
Cc1oc2c(c(C)nn2-c2ccccc2)c(=O)c1Cl | -22 | 0 | nt | nt | nt | nt | nt | nt | nt
CN(CCOc1ccc(Cl)cc1)C(=O)c1cc(S(=O)(=O)N2CCOCC2)ccc1N1CCCC1 | 67* | 17 | -32 | 5 | -20 | 21 | 35 | 7 | 5
COc1ccc(C=NN=C2c3ccccc3-c3ccccc32)cc1OC | -1 | 0 | nt | nt | nt | nt | nt | nt | nt
CCOC(=O)C1=C(C)Nc2ccccc2N=C1NC(=O)c1oc2ccccc2c1COC | 70* | 14 | -6 | 30* | -13 | 30* | 46 | 6 | 7
COc1ccc(-c2cc(NC(C)=O)c3ncc(-c4ccccc4)n3c2)c(OC)c1 | 68* | 3 | nt | nt | nt | 26* | 32 | 8 | 5
O=C1N[C@H](Cc2ccccc2)COC(=O)[C@@H](Cc2ccc(F)cc2)CC/C=C/C[C@H]1CC(=O)N(CCO)Cc1ccccc1 | 45 | 18 | -19 | 4 | -7 | nt | nt | nt | nt
O=C(CCC1CCCN(C(=O)C2(c3ccccc3)CC2)C1)N1CCN(c2ccccn2)CC1 (stereo not given) | 6 | 4 | -25 | 15 | -37 | nt | nt | nt | nt
CCCCn1c(N)c(N(Cc2ccccc2OC)C(=O)COc2ccccc2OC)c(=O)[nH]c1=O | -1 | 1 | -13 | 25 | -12 | nt | nt | nt | nt
COCCNC(=S)N(C)[C@H]1C[C@H]2c3[nH]c4ccccc4c3CCN2C(=O)[C@H]1[C@H](C)O | -20 | 2 | nt | nt | nt | nt | nt | nt | nt
O=C1N[C@@H](Cc2c[nH]c3ccccc23)COC(=O)[C@H](Cc2ccc(F)cc2)C/C=C\C[C@@H]1CC(=O)N(CCO)Cc1ccccc1 | 34 | 6 | -10 | 1 | 9 | nt | nt | nt | nt
COc1ccc(CNC(=O)C(c2cccc(C)c2)N(C(=O)c2csnn2)C2CC2)cc1 (stereo not given) | 52* | 17 | -26 | 15 | -20 | 30* | 40 | 7 | 6
Cc1cc(C)c2nc(NNC(=O)c3cc(-c4cccs4)nc4ccccc34)sc2c1 | 56* | 16 | -13 | 15 | -22 | 35* | 50* | 11 | 9
CCOC(=O)c1ccc(NC(=O)C2CCCN(S(=O)(=O)c3ccc(F)cc3)C2)cc1 (stereo not given) | 67* | 20 | 9 | 9 | 8 | 39* | 62* | 13* | 14
CN(C)c1ccc(/C=C2/C[N+](C)(C)C/C(=C/c3ccc(N(C)C)cc3)C2=O)cc1 | 15 | 2 | nt | nt | nt | nt | nt | nt | nt
SMILES | TAAR1 antag | TAAR1 ag | CHO parental Ca | OX1R antag-1 | OX1R antag-2 | nonsel antag count | TAAR1 antag conf | Ga16 ag counter | TAAR1 ag counter
C=CC[C@@H](CC(=O)N[C@H](CO)Cc1ccccc1)C(=O)N[C@H](COC(=O)[C@@H](CC=C)Cc1ccc(F)cc1)Cc1c[nH]c2ccccc12 | 86* | 28 | 19 | 18 | 49 | 38* | 51* | 5 | 15
COc1ccc(/C=N/NC(=O)c2nc(-c3ccccc3)cc(-c3ccccc3)n2)cc1O | 63* | 11 | -9 | 40 | -4 | 35* | 53* | 6 | 4
Cc1cc(C)c2[nH]c(=O)c(CN(Cc3cccs3)C(=S)NCC3CCCO3)cc2c1 (stereo not given) | 15 | 5 | -12 | 12 | -33 | nt | nt | nt | nt
CCCCOCC1CN(CCCC)S(=O)(=O)c2c(cccc2N2CCCC2)O1 (stereo not given) | -20 | 1 | nt | nt | nt | nt | nt | nt | nt
COc1cccc(NC(=O)CN(C)C(=O)c2cc(-c3ccccc3)nc3ccccc23)c1 | 70* | 12 | -14 | 31 | -26 | 34* | 51* | 9 | 7
Cc1ccc(C(c2sc3ncnn3c2O)N2CCCCC2)cc1 (stereo not given) | -16 | -1 | -9 | 10 | -17 | nt | nt | nt | nt
CC(=O)c1ccc(S(=O)(=O)N2CCN(C(=O)CCC3CCCC3)CC2)cc1 | -6 | 0 | nt | nt | nt | nt | nt | nt | nt
COc1ccc(Cl)c(-c2cc(C(=O)NCc3ccc(C(F)(F)F)cc3)[nH]n2)c1 | 63* | 22 | nt | nt | nt | 32* | 48 | 19* | 35
CC(=NNc1ccc2ccccc2n1)c1ccccc1O | -4 | -2 | nt | nt | nt | nt | nt | nt | nt
N#Cc1ccc2nc(-c3ccc(CN4CCC(c5nc6ccccc6[nH]5)CC4)cc3)c(-c3ccccc3)nc2c1 | 66* | 15 | nt | nt | nt | 38* | 48 | 11 | 17
Cc1cccn2c(=O)c3cc(C#N)c(=NC(=O)c4cccs4)n(CCCOC(C)C)c3nc12 | 67* | 14 | -16 | 24 | -34 | 24* | 48 | 9 | 8
O=C(OCC(=O)N(CCc1ccccc1)Cc1ccccc1)c1ccccc1NCCO | 62* | 5 | 2 | 25 | -7 | 29* | 47 | 4 | 3
